Experimental data taken from ChEMBL document CHEMBL4261600 (Eur J Med Chem, 2018).
The source made the active and inactive calls.

What was measured:
[1] = target: Serine/threonine-protein kinase BRSK2 (Homo sapiens) (UniProt Q8IWQ3); test: Binding affinity to wild-type human full length BRSK2 (M1 to L674 residues) expressed in bacterial expression system assessed as remaining unbound target protein level at 1000 nM by Kinomescan method relative to control
Outline: (§1)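 Single-point competition binding screen across a panel of 468 kinases and mutants, with the inhibitor at 1 μM. Binding is read out as percent of a DMSO control, and targets below 1 percent control were classed as strong binders.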

[2] = target: Mitogen-activated protein kinase kinase kinase kinase 2 (Homo sapiens) (UniProt Q12851); test: Binding affinity to wild-type human partial length MAP4K2 (M1 to G318 residues) expressed in mammalian expression system assessed as remaining unbound target protein level at 1000 nM by Kinomescan method relative to control
Outline: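 KINOMEscan binding panel of 468 kinases/mutants. Inhibitor was tested at a single concentration of 1 μM. Binding is reported as percent of control, defined relative to a DMSO control.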

[3] = target: RAF proto-oncogene serine/threonine-protein kinase (Homo sapiens) (UniProt P04049); test: Binding affinity to wild-type human partial length RAF1 (I330 to T640 residues) expressed in bacterial expression system assessed as remaining unbound target protein level at 1000 nM by Kinomescan method relative to control
[4] = target: Protein-tyrosine kinase 2-beta (Homo sapiens) (UniProt Q14289); test: Binding affinity to wild-type human full length PYK2 (M1 to E967 residues) expressed in bacterial expression system assessed as remaining unbound target protein level at 1000 nM by Kinomescan method relative to control
Outline: (§2)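 Profiled in a KINOMEscan binding panel with the inhibitor at a single concentration of 1 μM. Binding to each kinase was read out as percent of control, relative to a DMSO control. Strong binders were defined as those with a percent control value below 1.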

[5] = target: Mitogen-activated protein kinase kinase kinase 4 (Homo sapiens) (UniProt Q9Y6R4); test: Binding affinity to wild-type human partial length MAP3K4 (G1319 to E1608 residues) expressed in bacterial expression system assessed as remaining unbound target protein level at 1000 nM by Kinomescan method relative to control
[6] = target: Tyrosine-protein kinase Fgr (Homo sapiens) (UniProt P09769); test: Binding affinity to wild-type human partial length FGR (L233 to T529 residues) expressed in bacterial expression system assessed as remaining unbound target protein level at 1000 nM by Kinomescan method relative to control
[7] = tested on: Tyrosine-protein kinase ABL1 (Homo sapiens), P00519 [F317I]; test: Binding affinity to human phosphorylated ABL1 F317I mutant (S229 to K512 residues) expressed in mammalian expression system assessed as remaining unbound target protein level at 1000 nM by Kinomescan method relative to control; outline: as §1
[8] = target: Ephrin type-A receptor 5 (Homo sapiens) (UniProt P54756); test: Binding affinity to wild-type human partial length EPHA5 (T627 to V930 residues) expressed in bacterial expression system assessed as remaining unbound target protein level at 1000 nM by Kinomescan method relative to control
[9] = target: Mitogen-activated protein kinase kinase kinase kinase 1 (Homo sapiens) (UniProt Q92918); test: Binding affinity to wild-type human full length HPK1 (M1 to R799 residues) expressed in bacterial expression system assessed as remaining unbound target protein level at 1000 nM by Kinomescan method relative to control
Outline: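 KINOMEscan competition binding profile across a panel of 468 kinases and mutants, with the inhibitor tested at a single concentration of 1 μM. Binding is reported as percent of control, meaning signal relative to a DMSO control.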

[10] = AUC (0 to t) in Sprague-Dawley rat at 3 mg/kg, iv by LC-MS/MS analysis; assay type: ADME, organism-based; conditions: in vivo
Outline: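 Non-compartmental PK. Male SD rats 190-210 g, mice and beagle dogs acclimatized one week, fasted 12 h with water, split into iv and po groups (mice 48, rats 6, dogs 6). iv 3/3/2 mg/kg (mice/rats/dogs); po 10/20/10 mg/kg; vehicle DMSO in 5% glucose water. Blood at 2 or 5 to 720 min; plasma protein-precipitated with methanol, caffeine internal standard, LC-MS/MS.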

[11] = target: Serine/threonine-protein kinase BRSK1 (Homo sapiens) (UniProt Q8TDC3); test: Binding affinity to wild-type human partial length BRSK1 (M1 to E754 residues) expressed in bacterial expression system assessed as remaining unbound target protein level at 1000 nM by Kinomescan method relative to control; outline: as §2
[12] = tested on: Proto-oncogene tyrosine-protein kinase receptor Ret (Homo sapiens), P07949 [V804M]; test: Binding affinity to human partial length RET V804M mutant (E713 to D1014 residues) expressed in bacterial expression system assessed as remaining unbound target protein level at 1000 nM by Kinomescan method relative to control
Outline: (§3)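 KINOMEscan competition-binding profiling across the panel of 468 kinases and mutants, with inhibitor tested at 1 μM. Binding is expressed as percent of control, with DMSO as the reference control.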

[13] = target: Macrophage colony-stimulating factor 1 receptor (Homo sapiens) (UniProt P07333); test: Binding affinity to wild-type human partial length autoinhibited CSF1R (Y538 to S939 residues) expressed in mammalian expression system assessed as remaining unbound target protein level at 1000 nM by Kinomescan method relative to control
[14] = organism: Homo sapiens; test: Induction of apoptosis in human MEC1 cells assessed as decrease in BCL-2 level up to 3 uM after 2 hrs by immunoblotting analysis; assay type: functional, cell-based
[15] = target: Interleukin-1 receptor-associated kinase 3 (Homo sapiens) (UniProt Q9Y616); test: Binding affinity to wild-type human partial length IRAK3 (V147 to E596 residues) expressed in bacterial expression system assessed as remaining unbound target protein level at 1000 nM by Kinomescan method relative to control
[16] = tested on: Phosphatidylinositol 4,5-bisphosphate 3-kinase catalytic subunit alpha isoform (Homo sapiens), P42336 [E545K]; test: Binding affinity to human partial length PIK3CA E545K mutant (R108 to N1068 residues) expressed in mammalian expression system assessed as remaining unbound target protein level at 1000 nM by Kinomescan method relative to control; outline: as §3
[17] = target: Mitotic checkpoint serine/threonine-protein kinase BUB1 (Homo sapiens) (UniProt O43683); test: Binding affinity to wild-type human partial length BUB1 (Q724 to K1085 residues) expressed in mammalian expression system assessed as remaining unbound target protein level at 1000 nM by Kinomescan method relative to control; outline: as §2
[18] = target: Receptor-interacting serine/threonine-protein kinase 1 (Homo sapiens) (UniProt Q13546); test: Binding affinity to wild-type human partial length RIPK1 (M1 to K305 residues) expressed in bacterial expression system assessed as remaining unbound target protein level at 1000 nM by Kinomescan method relative to control
[19] = target: Serine/threonine-protein kinase 32A (Homo sapiens) (UniProt Q8WU08); test: Binding affinity to wild-type human full length YANK1 (M1 to L396 residues) expressed in mammalian expression system assessed as remaining unbound target protein level at 1000 nM by Kinomescan method relative to control; outline: as §2

Serine/threonine-protein kinase BRSK1 (Homo sapiens), sequence (Q8TDC3 whole entry, the tested form may be a part): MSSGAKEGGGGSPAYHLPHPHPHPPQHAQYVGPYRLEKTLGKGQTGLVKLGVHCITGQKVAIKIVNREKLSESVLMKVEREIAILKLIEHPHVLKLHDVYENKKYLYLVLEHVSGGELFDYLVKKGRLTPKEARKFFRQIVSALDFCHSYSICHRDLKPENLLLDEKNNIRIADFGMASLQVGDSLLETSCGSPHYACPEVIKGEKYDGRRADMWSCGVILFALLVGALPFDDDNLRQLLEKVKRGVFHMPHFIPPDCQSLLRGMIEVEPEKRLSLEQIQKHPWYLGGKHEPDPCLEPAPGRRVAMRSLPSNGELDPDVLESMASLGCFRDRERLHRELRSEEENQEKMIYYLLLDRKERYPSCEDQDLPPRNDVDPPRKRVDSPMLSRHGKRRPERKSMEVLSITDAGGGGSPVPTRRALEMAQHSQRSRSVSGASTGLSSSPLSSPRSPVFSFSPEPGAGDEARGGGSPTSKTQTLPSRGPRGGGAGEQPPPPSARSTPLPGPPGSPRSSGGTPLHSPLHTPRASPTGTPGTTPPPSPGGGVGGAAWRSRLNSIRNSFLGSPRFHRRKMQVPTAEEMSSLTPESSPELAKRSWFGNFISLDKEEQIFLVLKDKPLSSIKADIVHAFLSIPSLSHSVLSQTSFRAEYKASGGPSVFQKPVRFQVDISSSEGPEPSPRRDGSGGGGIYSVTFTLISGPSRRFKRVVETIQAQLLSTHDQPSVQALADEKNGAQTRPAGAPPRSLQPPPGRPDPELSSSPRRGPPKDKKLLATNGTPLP
Mitotic checkpoint serine/threonine-protein kinase BUB1 (Homo sapiens), sequence (O43683 whole entry, looked up, the tested form may be a part): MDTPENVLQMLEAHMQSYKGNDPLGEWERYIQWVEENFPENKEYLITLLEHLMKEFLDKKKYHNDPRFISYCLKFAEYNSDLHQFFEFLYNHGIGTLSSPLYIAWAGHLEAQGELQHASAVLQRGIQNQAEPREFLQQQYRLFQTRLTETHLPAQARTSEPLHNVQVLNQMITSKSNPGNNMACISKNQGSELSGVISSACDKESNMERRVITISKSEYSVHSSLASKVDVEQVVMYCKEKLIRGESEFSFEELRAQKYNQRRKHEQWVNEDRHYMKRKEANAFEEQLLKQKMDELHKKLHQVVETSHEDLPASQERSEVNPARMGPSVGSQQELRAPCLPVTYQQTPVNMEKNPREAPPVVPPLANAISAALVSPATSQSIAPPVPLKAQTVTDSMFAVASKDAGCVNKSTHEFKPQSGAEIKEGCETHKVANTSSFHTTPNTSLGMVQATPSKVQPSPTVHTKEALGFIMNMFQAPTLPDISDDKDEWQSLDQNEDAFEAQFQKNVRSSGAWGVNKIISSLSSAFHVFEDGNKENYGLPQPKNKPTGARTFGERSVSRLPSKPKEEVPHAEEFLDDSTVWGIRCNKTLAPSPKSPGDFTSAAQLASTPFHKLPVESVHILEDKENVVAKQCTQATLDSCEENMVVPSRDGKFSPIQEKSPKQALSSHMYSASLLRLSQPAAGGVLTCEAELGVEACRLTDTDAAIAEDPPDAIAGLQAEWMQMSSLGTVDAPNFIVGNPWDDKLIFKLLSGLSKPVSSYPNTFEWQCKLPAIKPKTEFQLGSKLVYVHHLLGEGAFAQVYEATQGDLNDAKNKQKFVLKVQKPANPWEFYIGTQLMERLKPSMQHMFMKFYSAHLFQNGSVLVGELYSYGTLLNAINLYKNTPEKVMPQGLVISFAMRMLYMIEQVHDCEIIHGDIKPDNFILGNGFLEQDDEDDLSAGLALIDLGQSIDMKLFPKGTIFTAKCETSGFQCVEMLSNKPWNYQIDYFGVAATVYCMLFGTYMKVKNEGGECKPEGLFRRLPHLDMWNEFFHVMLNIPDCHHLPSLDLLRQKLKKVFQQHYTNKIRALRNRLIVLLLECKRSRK
Mitogen-activated protein kinase kinase kinase kinase 1 (Homo sapiens), sequence (Q92918 whole entry, looked up, the tested form may be a part): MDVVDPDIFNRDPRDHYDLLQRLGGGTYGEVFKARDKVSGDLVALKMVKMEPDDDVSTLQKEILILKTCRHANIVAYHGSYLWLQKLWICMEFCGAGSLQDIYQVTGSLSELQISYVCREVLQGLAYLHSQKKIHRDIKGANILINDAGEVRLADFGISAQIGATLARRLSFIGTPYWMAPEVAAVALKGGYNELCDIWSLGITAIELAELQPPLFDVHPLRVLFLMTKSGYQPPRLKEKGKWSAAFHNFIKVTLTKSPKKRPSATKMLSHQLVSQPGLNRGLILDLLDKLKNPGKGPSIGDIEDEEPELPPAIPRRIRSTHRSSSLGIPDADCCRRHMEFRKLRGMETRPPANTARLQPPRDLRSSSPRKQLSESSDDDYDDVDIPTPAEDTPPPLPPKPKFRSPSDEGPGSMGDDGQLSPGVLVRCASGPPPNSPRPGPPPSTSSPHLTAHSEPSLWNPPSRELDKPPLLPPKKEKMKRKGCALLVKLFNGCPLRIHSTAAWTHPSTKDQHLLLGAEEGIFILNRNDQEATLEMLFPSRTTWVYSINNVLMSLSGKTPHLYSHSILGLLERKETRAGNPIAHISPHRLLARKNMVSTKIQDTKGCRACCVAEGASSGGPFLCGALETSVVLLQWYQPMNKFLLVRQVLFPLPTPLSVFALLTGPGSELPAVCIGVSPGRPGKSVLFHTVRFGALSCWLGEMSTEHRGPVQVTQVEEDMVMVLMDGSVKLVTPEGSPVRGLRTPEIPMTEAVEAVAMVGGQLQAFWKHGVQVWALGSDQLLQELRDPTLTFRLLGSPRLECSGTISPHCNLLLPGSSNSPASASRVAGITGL
RAF proto-oncogene serine/threonine-protein kinase (Homo sapiens), sequence (P04049 whole entry, the tested form may be a part): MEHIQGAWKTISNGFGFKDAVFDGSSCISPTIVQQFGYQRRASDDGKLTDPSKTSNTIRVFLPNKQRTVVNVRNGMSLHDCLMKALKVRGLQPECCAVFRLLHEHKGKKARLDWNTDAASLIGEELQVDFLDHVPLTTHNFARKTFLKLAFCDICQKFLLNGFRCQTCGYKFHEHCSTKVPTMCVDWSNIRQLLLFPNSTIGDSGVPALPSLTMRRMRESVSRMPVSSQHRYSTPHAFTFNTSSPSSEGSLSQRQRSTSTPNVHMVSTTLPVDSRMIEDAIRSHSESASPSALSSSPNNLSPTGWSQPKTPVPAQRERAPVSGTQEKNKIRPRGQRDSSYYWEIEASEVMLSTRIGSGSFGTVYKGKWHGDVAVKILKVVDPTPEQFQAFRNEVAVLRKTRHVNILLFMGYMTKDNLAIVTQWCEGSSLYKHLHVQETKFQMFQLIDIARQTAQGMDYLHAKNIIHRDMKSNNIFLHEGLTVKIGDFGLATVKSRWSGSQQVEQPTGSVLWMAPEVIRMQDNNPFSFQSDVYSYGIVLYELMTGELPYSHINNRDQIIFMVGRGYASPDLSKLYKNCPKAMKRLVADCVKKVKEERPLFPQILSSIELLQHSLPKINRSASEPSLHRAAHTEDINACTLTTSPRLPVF
Tyrosine-protein kinase ABL1 (Homo sapiens), P00519 [F317I], sequence (P00519 whole entry F317I, the tested form may be a part): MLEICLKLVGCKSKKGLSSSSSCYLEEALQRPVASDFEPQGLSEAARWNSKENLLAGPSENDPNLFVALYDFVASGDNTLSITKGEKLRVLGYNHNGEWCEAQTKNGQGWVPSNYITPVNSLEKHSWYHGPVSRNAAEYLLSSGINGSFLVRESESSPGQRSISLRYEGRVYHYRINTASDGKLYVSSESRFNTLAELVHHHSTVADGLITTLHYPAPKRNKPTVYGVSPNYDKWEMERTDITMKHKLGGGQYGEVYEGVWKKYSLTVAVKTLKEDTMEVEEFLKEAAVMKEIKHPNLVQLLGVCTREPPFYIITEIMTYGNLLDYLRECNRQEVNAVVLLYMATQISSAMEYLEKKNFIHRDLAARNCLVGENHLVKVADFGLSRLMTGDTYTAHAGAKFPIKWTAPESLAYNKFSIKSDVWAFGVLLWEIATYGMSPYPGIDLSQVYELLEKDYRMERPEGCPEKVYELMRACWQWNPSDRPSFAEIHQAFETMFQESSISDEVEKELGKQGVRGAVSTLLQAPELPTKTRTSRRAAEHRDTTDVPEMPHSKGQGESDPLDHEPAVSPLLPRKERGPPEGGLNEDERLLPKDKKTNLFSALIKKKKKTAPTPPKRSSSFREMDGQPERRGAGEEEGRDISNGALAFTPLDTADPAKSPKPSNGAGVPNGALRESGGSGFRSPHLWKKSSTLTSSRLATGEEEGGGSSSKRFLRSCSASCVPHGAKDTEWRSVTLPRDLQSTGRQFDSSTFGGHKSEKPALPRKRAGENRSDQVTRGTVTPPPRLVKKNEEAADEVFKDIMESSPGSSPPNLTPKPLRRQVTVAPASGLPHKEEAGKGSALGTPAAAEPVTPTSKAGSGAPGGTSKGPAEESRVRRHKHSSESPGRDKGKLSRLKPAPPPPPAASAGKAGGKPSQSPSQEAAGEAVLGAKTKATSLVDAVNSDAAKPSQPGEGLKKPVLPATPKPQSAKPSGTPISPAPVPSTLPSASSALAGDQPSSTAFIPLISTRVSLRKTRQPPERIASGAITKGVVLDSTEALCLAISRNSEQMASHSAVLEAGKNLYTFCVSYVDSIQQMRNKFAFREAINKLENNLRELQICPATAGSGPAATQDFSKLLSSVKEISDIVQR
Tyrosine-protein kinase Fgr (Homo sapiens), sequence (P09769 2-529 limits assumed): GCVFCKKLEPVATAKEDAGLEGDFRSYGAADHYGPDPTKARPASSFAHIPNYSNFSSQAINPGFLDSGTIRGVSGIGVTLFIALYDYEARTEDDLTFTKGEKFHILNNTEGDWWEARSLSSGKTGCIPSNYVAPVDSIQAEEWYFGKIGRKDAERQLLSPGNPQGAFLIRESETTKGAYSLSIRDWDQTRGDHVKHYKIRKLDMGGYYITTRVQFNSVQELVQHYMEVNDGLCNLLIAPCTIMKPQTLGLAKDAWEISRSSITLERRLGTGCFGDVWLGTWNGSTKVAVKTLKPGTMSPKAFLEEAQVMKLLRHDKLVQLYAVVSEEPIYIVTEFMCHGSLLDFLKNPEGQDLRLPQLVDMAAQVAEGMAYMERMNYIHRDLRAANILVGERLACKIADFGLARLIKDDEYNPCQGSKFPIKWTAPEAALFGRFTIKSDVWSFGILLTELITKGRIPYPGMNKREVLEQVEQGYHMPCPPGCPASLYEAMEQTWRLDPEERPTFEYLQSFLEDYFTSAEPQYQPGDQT

Work on `COCCN[C@H]1CC[C@H](Nc2cc(-c3csc(NCC4(C#N)CCOCC4)n3)c(Cl)cn2)CC1` yielded an Activity [1] of 75%, an Activity [2] of 56% and an Activity [3] of 100%. For the same compound, the Activity [4] was 90%, the Activity [5] was 89% and the Activity [6] was 90%. For the same compound, the Activity [7] was 100%, the Activity [8] was 97% and the Activity [9] was 95%. It also gave an AUC(0-t) [10] of 625 ng·h/mL, an Activity [11] of 85% and an Activity [12] of 98%. The Activity [13] was 90%, the Activity [14] was “inactive” and the Activity [15] was 96%. It also gave an Activity [16] of 100%, an Activity [17] of 96% and an Activity [18] of 79%. For the same compound, the Activity [19] was 100%.
